Measurements reported in publication PMC11187553 (RSC Medicinal Chemistry, 2024).
“Also recorded” adds a separate entry of the source.

Key:
SH-SY5Y cells [1] = assay: Cytotoxic effects in SH-SY5Y cells; assay type: cell-based, human; details: for cytotoxicity (in words): 0.1-100 μM, 24, 48 or 72 h
[2] = tested on: histones H2/H3 lysine acetylation; assay: Western blot of lysine acetylation of histones H2/H3 in SH-SY5Y cells; assay type: cell-based, human; details: 5 μM, 6 h
Summary of the method: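 SH-SY5Y cells were seeded at 20 × 10^4 cells/cm2 and grown 48 h, then given 5 μM test compound or vehicle for 6 h. Cells were washed in 10 mM sodium butyrate/PBS, nuclei isolated, and histones acid-extracted (0.4 N H2SO4, 4 °C, 1 h) and precipitated in acetone. Samples ran on 15% gels and were blotted to nitrocellulose with anti-acetyl-lysine antibody. Densitometry was normalised to H1.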

[3] = tested on: reactive oxygen species (ROS) in SH-SY5Y cells; assay: ROS determination with DCFDA probe in SH-SY5Y cells; assay type: cell-based, human; details: for protective effect against TBH-induced oxidative stress: 2 μM 24 h pre-treatment, 100 μM tert-butyl hydroperoxide 30 min; for effect on endogenous ROS (oxidative stress) vs control: 2 μM, 24 h, DCFDA
Summary of the method: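 SH-SY5Y cells (1 × 10^4/well) were left 24 h to adhere, then given vehicle or 2 μM test compound for 24 h. After washing, cells were loaded with 10 μM DCFDA in DMEM for 30 min. Oxidative stress was then induced with 100 μM tert-butyl hydroperoxide in PBS for 30 min. Fluorescence (485/535 nm) was normalised to Lowry protein; experiments were done in triplicate.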

SH-SY5Y cells [4] = assay: Analysis of cell cycle in SH-SY5Y cells; assay type: cell-based, human; details: 72 h
Summary of the method: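 SH-SY5Y cells were grown in DMEM with 10% FBS and antibiotics at 37 °C in 5% CO2. After 72 h with test compound, cells were collected, fixed in 70% ice-cold ethanol and stained with a propidium iodide cell-cycle reagent for 30 min in the dark at room temperature. Cell-cycle distribution was read by flow cytometry.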

SH-SY5Y cells [5] = assay: SH-SY5Y viability after NAC pre-treatment and compound 6; assay type: cell-based, human; details: NAC 2 mM 1 h, then compound 10 μM 24 h
SH-SY5Y cells [6] = assay: SH-SY5Y viability after sulforaphane; assay type: cell-based, human; details: data not shown
HDAC6 = molecular target: T1, HDAC6 (Homo sapiens, UniProt Q9UBN7); assay: HDAC inhibition in vitro assay; assay type: biochemical; details: from IC50 values of Table 2
T1 sequence (Q9UBN7 1-1215): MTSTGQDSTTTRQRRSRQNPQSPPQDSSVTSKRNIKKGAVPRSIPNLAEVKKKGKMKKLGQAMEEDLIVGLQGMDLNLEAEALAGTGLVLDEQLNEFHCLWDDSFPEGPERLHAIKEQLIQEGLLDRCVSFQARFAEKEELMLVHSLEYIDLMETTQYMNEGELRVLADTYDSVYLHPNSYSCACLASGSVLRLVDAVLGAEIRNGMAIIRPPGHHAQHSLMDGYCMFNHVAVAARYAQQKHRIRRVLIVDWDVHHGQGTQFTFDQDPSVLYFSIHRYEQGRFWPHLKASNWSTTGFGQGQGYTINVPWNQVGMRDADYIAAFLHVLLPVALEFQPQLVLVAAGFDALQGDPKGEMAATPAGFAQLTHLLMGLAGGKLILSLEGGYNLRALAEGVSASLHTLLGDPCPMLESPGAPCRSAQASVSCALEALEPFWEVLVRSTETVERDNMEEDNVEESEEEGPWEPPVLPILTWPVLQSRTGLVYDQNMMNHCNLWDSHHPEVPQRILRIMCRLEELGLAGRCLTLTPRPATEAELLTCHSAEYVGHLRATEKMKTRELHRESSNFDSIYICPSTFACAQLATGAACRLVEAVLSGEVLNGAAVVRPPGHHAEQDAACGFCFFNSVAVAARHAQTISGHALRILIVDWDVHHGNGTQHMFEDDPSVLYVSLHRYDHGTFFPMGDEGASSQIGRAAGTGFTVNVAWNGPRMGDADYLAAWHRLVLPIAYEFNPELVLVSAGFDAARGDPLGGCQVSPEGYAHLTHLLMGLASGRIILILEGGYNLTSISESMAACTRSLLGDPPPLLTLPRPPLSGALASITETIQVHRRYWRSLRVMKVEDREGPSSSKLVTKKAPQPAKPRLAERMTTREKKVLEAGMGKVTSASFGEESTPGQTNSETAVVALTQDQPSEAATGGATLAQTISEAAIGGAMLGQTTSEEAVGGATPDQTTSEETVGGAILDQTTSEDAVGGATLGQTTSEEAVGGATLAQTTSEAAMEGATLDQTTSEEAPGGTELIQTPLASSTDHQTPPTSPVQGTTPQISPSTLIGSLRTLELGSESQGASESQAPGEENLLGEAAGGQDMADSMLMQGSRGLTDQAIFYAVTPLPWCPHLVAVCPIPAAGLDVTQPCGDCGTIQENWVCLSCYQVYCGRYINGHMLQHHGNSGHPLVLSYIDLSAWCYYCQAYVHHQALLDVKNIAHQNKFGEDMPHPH

SH-SY5Y cells [7] = assay: Protection of SH-SY5Y cells from H2O2 cytotoxicity; assay type: cell-based, human; details: pre-treatment at all concentrations (1-50 μM), 24 h
HepG2 cells = assay: Cytotoxicity in human hepatoma cell line HepG2; assay type: cell-based; details: 24 h incubation at 1-100 μM, MTT
Summary of the method: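 HepG2 cells were grown in MEM with 10% FBS, penicillin and streptomycin, then seeded at 1.5 × 10^4 cells/well. After 24 h they received test compound ([…]) in complete medium or vehicle for 24 h. MTT (0.2 mg mL−1 in PBS) was added for 2 h at 37 °C, formazan was dissolved in DMSO, and A570 was read. Results are % live cells versus vehicle, mean ± SD, n = 4.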

[8] = tested on: neural progenitor cells (neurospheres); assay: Neurospheres proliferation; assay type: cell-based, Mus musculus; details: 7 DIV
Summary of the method: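 NPCs from the subventricular zone of 8-month-old male C57BL/6N mice were Accutase-dissociated and plated as single cells (5 × 10^3/well) in suspension. Medium was DMEM-F12 with glutamine, insulin, 20 ng ml−1 EGF, 20 ng ml−1 FGF2, N2 and B27. Test compound (2.5–50 μM) or DMSO was present for 7 DIV. Brightfield live-cell images were taken daily; only aggregates over 400 μm2 were analysed.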

[9] = tested on: neural progenitor cells (neurospheres); assay: Neurospheres differentiation analysis; assay type: cell-based, Mus musculus; details: 2.5 and 5 μM, 7 DIV
Summary of the method: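 Neurospheres came from subventricular-zone NPCs of 8-month-old male C57BL/6N mice. Thirty spheres were plated on Matrigel-coated coverslips in complete DMEM F-12 with test compound or DMSO for 7 DIV. Cells were fixed in 4% PFA, permeabilised with Triton, blocked in goat serum, and stained overnight at 4 °C for DCX, GFAP, Olig2 and Nestin. Confocal z-stacks gave marker intensity/DAPI intensity; mean ± SD of 3 fields per condition.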

Work on `CC1=C(NCCCCCC(=O)NO)C(=O)c2ccccc2C1=O` [Compound 2, N-Hydroxy-6-((3-methyl-1,4-dioxo-1,4-dihydronaphthalen-2-yl)amino)hexanamide] yielded an IC50 (SH-SY5Y cells [1]; Homo sapiens, 24 h, read-out: IC50 (μM) ± SEM 24 h) of over 100 µM.

In the case of `Nc1ccccc1NC(=O)c1ccc(CNC2=CC(=O)c3ccccc3C2=O)cc1` [Compound 5, N-(2-Aminophenyl)-4-(((1,4-dioxo-1,4-dihydronaphthalen-2-yl)amino)methyl)benzamide], the “cytotoxicity (in words)” value (SH-SY5Y cells [1]) is reported as “comparable to that of vorinostat”.

In the case of `CC1=C(NCc2ccc(C(=O)Nc3ccccc3N)cc2)C(=O)c2ccccc2C1=O` [Compound 6, N-(2-Aminophenyl)-4-(((3-methyl-1,4-dioxo-1,4-dihydronaphthalen-2-yl)amino)methyl)benzamide], the “acetylation of histone H2/H3 lysines” value [2] is reported as “massive hyperacetylation”, the “protective effect against TBH-induced oxidative stress” value [3] is reported as “did not show any protective effect” and the “effect on endogenous ROS (oxidative stress) vs control” value [3] is reported as “significant induction of oxidative stress”. For the same molecule, the “cell-cycle block in G0/G1, S or G2/M (cytostatic effect)” value (SH-SY5Y cells [4]) was “no cell-cycle block”, the “mitigation of cytotoxic effect by NAC pre-treatment” value (SH-SY5Y cells [5]) was “not mitigated” and the “change of toxic activity in cells pretreated with sulforaphane” value (SH-SY5Y cells [6]; SFN pre-treatment) was “did not observe any change in the toxic activity”.

`O=C(CS)NCCCCNC1=CC(=O)c2ccccc2C1=O` [Compound 7, N-(4-((1,4-Dioxo-1,4-dihydronaphthalen-2-yl)amino)butyl)-2-mercaptoacetamide] was tested, and the “cytotoxicity (in words)” value (SH-SY5Y cells [1]) was “lowest cytotoxicity”.

With `CC1=C(NCCCCNC(=O)CS)C(=O)c2ccccc2C1=O` [Compound 8, 2-Mercapto-N-(4-((3-methyl-1,4-dioxo-1,4-dihydronaphthalen-2-yl)amino)butyl)acetamide] the “cytotoxicity (in words)” value (SH-SY5Y cells [1]) was “nontoxic up to the concentration of 100 μM; also recorded: lowest cytotoxicity”, the “selectivity between HDAC2 and HDAC6 isoforms” value (HDAC6) was “no selectivity” and the “protective effect against TBH-induced oxidative stress” value [3] was “did not show any protective effect”. The “effect on endogenous ROS (oxidative stress) vs control” value [3] was “only a tendency to increase ROS production”, the “rescue of SH-SY5Y cell viability from H2O2” value (SH-SY5Y cells [7]) was “did not rescue” and the “toxicity in HepG2 cells (in words)” value (HepG2 cells) was “no significant toxicity up to 10 μM”. For the same molecule, the “neurospheres number per well vs DMSO control” value ([8]; 2.5 and 5 μM) was “significantly increased”, the “neurospheres size vs DMSO control” value ([8]; 2.5 and 5 μM) was “without affecting” and the toxicity to neurospheres ([8]; higher concentrations 25, 50 μM) was “toxic”. The “DCX+ cells (immature neurons marker) vs DMSO control” value [9] was “significantly increased”, the “GFAP expression (astrocytes marker) vs DMSO control” value [9] was “without affecting” and the “Nestin+ cells (NPCs marker) vs DMSO control” value [9] was “decreased”. For the same molecule, the “Olig2 expression (OPCs marker) vs DMSO control” value [9] was “without affecting” and the “protective activity in H2O2-stressed cells after sulforaphane treatment” value (SH-SY5Y cells [6]; SFN (NQO1 inducer)) was “no increase in the protective activity”.
